What was measured:
[1] = Tmax in Sprague-Dawley rat plasma at 10 mg/kg, po; type: ADME, organism-based; design: dose 10 mg/kg, route oral
Outline: (§1)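 Male Sprague-Dawley rats dosed 2 mg/kg iv in saline (0.5 mg/mL) and 10 mg/kg po in 0.5% MC/0.2% Tween80 (1.0 mg/mL); plasma and brain concentrations followed.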

[2] = Drug metabolism in macaque plasma at 100 ng/ml after 4 hrs; type: ADME, cell-free; conditions: macaca, read-out: Drug metabolism
Outline: (§2)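 Compound spiked into blank plasma of human, mouse, rat, rabbit, macaque and dog at 100 ng/ml, then incubated in a 37 °C water bath for up to 4 h; percent metabolized reported.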

[3] = Cmax in Sprague-Dawley rat plasma at 10 mg/kg, po; type: ADME, organism-based; design: dose 10 mg/kg, route oral
Outline: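 Oral PK at 10 mg/kg po in male OF1 mice (vehicle 5% DMSO/0.5% MC/0.2% Tween80, 1.0 mg/mL) and male Sprague-Dawley rats (vehicle 0.5% MC/0.2% Tween80, 1.0 mg/mL). Cmax and tmax taken from plasma and brain concentration–time profiles.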

[4] = Drug metabolism in guinea pig liver microsomes; type: ADME, Cavia porcellus, Microsome; conditions: read-out: Drug metabolism
[5] = Toxicity in po dosed mouse; conditions: in vivo
[6] = Drug metabolism in macaque liver microsomes; type: ADME, Microsome; conditions: macaca, read-out: Drug metabolism
[7] = Toxicity in guinea pig heart assessed as decrease in ventricular contraction at 30 uM relative to control; type: tissue-based, Cavia porcellus, Cardiac ventricle
[8] = Elimination half life in OF1 mouse brain at 10 mg/kg, po; type: ADME, organism-based; design: dose 10 mg/kg, route oral; conditions: read-out: beta t1/2 (converted)
Outline: (§3)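 Single-dose PK; male OF1 mice and male Sprague-Dawley rats, 2 mg/kg iv and 10 mg/kg po. Mouse vehicles: iv 50% 1-methyl-2-pyrrolidinone in saline (1.0 mg/mL); po 5% DMSO/0.5% MC/0.2% Tween80 (1.0 mg/mL). Rat vehicles: iv saline (0.5 mg/mL); po 0.5% MC/0.2% Tween80 (1.0 mg/mL). Plasma and brain exposure read as AUC0-∞ and t1/2.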

[9] = Ratio of AUC (0 to infinity) in brain to plasma in OF1 mouse at 2 mg/kg, iv; type: ADME, organism-based; design: dose 2 mg/kg, route intravenous; conditions: brain and plasma, read-out: Ratio AUC
[10] = tested on: Mus musculus; experiment: Toxicity in mouse assessed as effect on neurological activity at 10 to 30 mg/kg, po by Irwin test; type: organism-based; design: dose 10-30 mg/kg, route oral; conditions: in vivo
Outline: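 Irwin exploratory general behaviour study in male mice; single oral doses of 0, 10 and 30 mg/kg; behavioural, neurologic and autonomic effects observed.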

[11] = AUC (0 to infinity) in Sprague-Dawley rat plasma at 2 mg/kg, iv; type: ADME, organism-based; design: time infinity, dose 2 mg/kg, route intravenous; outline: as §3
[12] = Therapeutic index, ratio for toxicity in mouse to ratio for antidepression-like activity in rat; conditions: in vivo, read-out: TI
[13] = Drug metabolism in human plasma at 100 ng/ml after 4 hrs; type: ADME, cell-free; conditions: read-out: Drug metabolism; outline: as §2
[14] = Drug metabolism in rabbit plasma at 100 ng/ml after 4 hrs; type: ADME, cell-free, Oryctolagus cuniculus; conditions: read-out: Drug metabolism; outline: as §2
[15] = molecular target: T1, Voltage-gated inwardly rectifying potassium channel KCNH2 (Canis lupus familiaris, UniProt Q9TSZ3); experiment: Inhibition of canine ERG current transfected in CHO cells by patch clamp assay; type: cell-based
T1 sequence (Q9TSZ3 whole entry): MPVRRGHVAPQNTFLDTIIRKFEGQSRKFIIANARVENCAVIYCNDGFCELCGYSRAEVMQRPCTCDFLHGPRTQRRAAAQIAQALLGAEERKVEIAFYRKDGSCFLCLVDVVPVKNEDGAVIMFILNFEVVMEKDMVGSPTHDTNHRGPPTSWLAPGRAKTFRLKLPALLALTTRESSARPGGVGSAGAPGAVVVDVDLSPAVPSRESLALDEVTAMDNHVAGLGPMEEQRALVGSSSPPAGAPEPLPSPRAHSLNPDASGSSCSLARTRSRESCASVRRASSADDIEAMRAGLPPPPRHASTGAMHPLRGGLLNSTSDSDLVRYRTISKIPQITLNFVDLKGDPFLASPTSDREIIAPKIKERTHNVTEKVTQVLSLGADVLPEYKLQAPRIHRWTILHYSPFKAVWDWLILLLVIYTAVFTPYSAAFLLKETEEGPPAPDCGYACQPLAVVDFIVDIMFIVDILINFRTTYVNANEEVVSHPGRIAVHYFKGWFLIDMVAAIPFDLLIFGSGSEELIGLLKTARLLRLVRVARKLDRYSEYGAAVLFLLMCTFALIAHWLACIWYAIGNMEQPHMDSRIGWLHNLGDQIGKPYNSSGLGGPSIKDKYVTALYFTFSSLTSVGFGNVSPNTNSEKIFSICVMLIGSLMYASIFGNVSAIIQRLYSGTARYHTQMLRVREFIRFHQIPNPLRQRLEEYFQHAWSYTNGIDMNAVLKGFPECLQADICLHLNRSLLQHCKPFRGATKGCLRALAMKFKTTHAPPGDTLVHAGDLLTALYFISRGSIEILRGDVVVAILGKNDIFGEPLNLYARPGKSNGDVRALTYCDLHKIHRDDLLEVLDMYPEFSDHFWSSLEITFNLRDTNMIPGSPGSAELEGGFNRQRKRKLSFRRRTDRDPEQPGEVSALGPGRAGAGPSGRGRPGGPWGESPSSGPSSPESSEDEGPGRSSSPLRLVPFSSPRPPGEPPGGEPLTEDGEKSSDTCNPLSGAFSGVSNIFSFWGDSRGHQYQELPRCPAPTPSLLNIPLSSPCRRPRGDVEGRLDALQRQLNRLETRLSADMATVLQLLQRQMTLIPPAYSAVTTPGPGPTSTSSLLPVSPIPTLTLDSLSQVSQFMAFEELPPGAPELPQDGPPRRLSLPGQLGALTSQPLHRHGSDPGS
Outline: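 Whole-cell patch clamp on CHO cells stably transfected with the canine ERG gene; cERG current IC50 from n = 4.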

[16] = tested on: Mus musculus; experiment: Toxicity in mouse assessed as effect on preconvulsion at 30 mg/kg, po; type: organism-based; design: dose 30 mg/kg, route oral; conditions: in vivo
Outline: (§4)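 Acute oral group toxicity in mice: behavioural side effects scored (social interaction, motility, preconvulsant signs, convulsions, tremor) after single po doses of 30 and 100 mg/kg.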

[17] = Dissociation constant, pKa of the compound; type: physicochemical
[18] = tested on: Mus musculus; experiment: Toxicity in mouse assessed as effect on convulsion at 30 mg/kg, po; type: organism-based; design: dose 30 mg/kg, route oral; conditions: in vivo; outline: as §4
[19] = Drug metabolism in mouse plasma at 100 ng/ml after 4 hrs; type: ADME, cell-free; conditions: read-out: Drug metabolism; outline: as §2
[20] = Ratio of AUC (0 to infinity) in brain to plasma in Sprague-Dawley rat at 2 mg/kg, iv; type: ADME, organism-based; design: dose 2 mg/kg, route intravenous; conditions: brain and plasma, read-out: Ratio AUC
[21] = tested on: Mus musculus; experiment: Toxicity in mouse assessed as appearance of tremor at 100 mg/kg, po; type: organism-based; design: dose 100 mg/kg, route oral; conditions: in vivo; outline: as §4
[22] = tested on: Heart; experiment: Toxicity in guinea pig heart assessed as effect on coronary pressure at 0.1 to 30 uM; type: tissue-based, Cavia porcellus
[23] = Elimination half life in OF1 mouse plasma at 2 mg/kg, iv; type: ADME, organism-based; design: dose 2 mg/kg, route intravenous; conditions: read-out: beta t1/2 (converted); outline: as §3
[24] = Drug metabolism in dog liver microsomes; type: ADME, Canis lupus familiaris; conditions: read-out: Drug metabolism
[25] = tested on: Rattus norvegicus; experiment: Plasma clearance in Sprague-Dawley rat at 2 mg/kg, iv; type: ADME, organism-based; design: dose 2 mg/kg, route intravenous; conditions: in vivo; outline: as §1
[26] = molecular target: Histamine H3 receptor (Homo sapiens, UniProt Q9Y5N1); experiment: Displacement of [3H]-methylhistamine from human histamine H3 receptor transfected in human 293 cells after 1 hr by scintillation counting analysis; type: cell-based
Sequence of Histamine H3 receptor (Q9Y5N1 whole entry): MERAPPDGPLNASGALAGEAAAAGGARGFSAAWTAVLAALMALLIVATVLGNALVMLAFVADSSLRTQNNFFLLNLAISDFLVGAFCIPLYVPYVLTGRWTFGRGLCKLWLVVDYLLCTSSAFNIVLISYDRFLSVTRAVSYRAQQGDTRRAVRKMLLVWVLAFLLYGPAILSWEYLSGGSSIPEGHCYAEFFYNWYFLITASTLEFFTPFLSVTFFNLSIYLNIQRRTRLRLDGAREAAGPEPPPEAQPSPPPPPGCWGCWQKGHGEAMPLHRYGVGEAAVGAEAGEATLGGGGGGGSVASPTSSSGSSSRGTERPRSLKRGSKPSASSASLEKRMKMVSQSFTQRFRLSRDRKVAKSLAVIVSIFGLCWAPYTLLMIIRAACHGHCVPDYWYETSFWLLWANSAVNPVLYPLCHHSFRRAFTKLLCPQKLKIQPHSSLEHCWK

Cc1cc(N2CC[C@H](N3CCC[C@@H]3C)C2)ccc1NC(=O)c1c(C)noc1C
Tmax [1]: 30 min
metabolised at 4 h, 100 ng/ml [2]: < 5%
Cmax [3]: 749 ng/mL
metabolised [4]: 35%
MTD [5]: 30 mg/kg
metabolised [6]: < 5%
inhibition at 30 µM [7]: 33%
half-life [8]: 282 min
Kp [9]: 1.6
Activity [10]: Non-toxic
AUC(0-inf) [11]: 1100 ng·h/mL
selectivity ratio [12]: 3
metabolised at 4 h, 100 ng/ml [13]: < 5%
metabolised at 4 h, 100 ng/ml [14]: < 5%
IC50 [15]: 44 µM
Activity [16]: Non-toxic
pKa [17]: 10.1
Activity [18]: Non-toxic
metabolised at 4 h, 100 ng/ml [19]: < 5%
Kp [20]: 1.1
Activity [21]: Toxic
Activity [22]: Non-toxic
half-life [23]: 39 min
metabolised [24]: < 5%
clearance [25]: 30 mL/min/kg
Ki [26]: 0.0001 µM

From ChEMBL document CHEMBL3085708, “Identification and profiling of 3,5-dimethyl-isoxazole-4-carboxylic acid [2-methyl-4-((2S,3'S)-2-methyl-[1,3']bipyrrolidinyl-1'-yl)phenyl] amide as histamine H(3) receptor antagonist for the treatment of depression” (Bioorg Med Chem Lett, 2013)
